From ChEMBL document CHEMBL1136759, “Synthesis and antiviral activity of novel erythrofuranosyl imidazo[1,2-a]pyridine C-nucleosides constructed via palladium coupling of iodoimidazo[1,2-a]pyridines and dihydrofuran” (J Med Chem, 2003)

Tests used:
Human betaherpesvirus 5 [1] = assay: Antiviral activity against HCMV using plaque reduction assay; >100 indicates IC50 greater than the noted(highest) concentration tested.; format: functional, organism-based
In short: (§1)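 HFF cells in 24-well dishes infected with about 100 pfu HCMV (Towne strain) per cm2 cell sheet. After adsorption, drug in growth medium added to duplicate wells at four to eight concentrations. Incubated 7 days at 37 °C, then fixed and stained with crystal violet, and plaques counted microscopically. IC50 from linear regression of % plaque reduction versus log concentration. Means of 2–5 experiments.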

Human alphaherpesvirus 1 [2] = assay: Antiviral activity against HSV-1 using ELISA assay; >100 indicates IC50 greater than the noted (highest) concentration tested.; format: functional, organism-based
In short: (§2)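 BSC-1 cells seeded at 10000 per well in MEM(E) with 10% calf serum and incubated overnight. Drug added in quadruplicate with HSV-1 (KOS) at 100 pfu/well, then 3 days at 37 °C. Detection used HRP-conjugated rabbit anti-HSV-1 antibody with TMB substrate, read at 450 and 570 nm. IC50 from regression of % absorbance reduction versus log concentration.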

Human betaherpesvirus 5 [3] = assay: Antiviral activity against HCMV using plaque reduction assay; >100 indicates IC50 greater than the noted (highest) concentration tested.; format: functional, organism-based; in short: as §1
[4] = Visual cytotoxicity was scored on HFF cells at time of HCMV plaque enumeration; >100 indicates IC50 greater than the noted (highest) concentration tested.; format: functional, cell-based; conditions: Homo sapiens
In short: (§3)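 Stationary HFF cells, not affected by virus, inspected microscopically for cytotoxicity at the time of plaque counting in the 7-day, 37 °C HCMV plaque assay. Drug was in growth medium. IC50 estimated from regression of % inhibition against log concentration.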

KB [5] = assay: Inhibition of KB cell growth was determined; >100 indicates IC50 greater than the noted(highest) concentration tested.; format: functional, cell-based; conditions: Homo sapiens
In short: (§4)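 KB cells seeded at 3000-5000 per well and incubated overnight. Compound added in quadruplicate at six to eight concentrations, then 48 h at 37 °C in CO2, covering about two population doublings. Cells fixed in 95% ethanol, stained with 0.1% crystal violet, dye eluted with acidified ethanol, read at 570 nm. IC50 by linear regression against log concentration.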

Human betaherpesvirus 5 [6] = assay: Antiviral activity against HCMV using plaque reduction assay; format: functional, organism-based; in short: as §1
Human alphaherpesvirus 1 [7] = assay: Antiviral activity against HSV-1 using ELISA assay; format: functional, organism-based; in short: as §2
[8] = Visual cytotoxicity was scored on HFF cells at time of HCMV plaque enumeration; format: functional, cell-based; conditions: Homo sapiens; in short: as §3
KB [9] = assay: Inhibition of KB cell growth was determined; format: functional, cell-based; conditions: Homo sapiens; in short: as §4
[10] = Visual cytotoxicity was scored on HFF cells at time of HCMV plaque enumeration; >100 indicates IC50 greater than the noted(highest) concentration tested.; format: functional, cell-based; conditions: Homo sapiens; in short: as §3

Row | IC50 (Human betaherpesvirus 5 [1]) | IC50 (Human alphaherpesvirus 1 [2]) | IC50 (KB [5]) | IC50 (Human betaherpesvirus 5 [6]) | Structure (SMILES) | IC50 [4] | further results
1 | > 100 µM | > 100 µM |  |  | O[C@@H]1[C@H](O)CO[C@@H]1c1c(Cl)nc2cc(Cl)c(Cl)cn12 |  | 
2 |  | > 100 µM | > 100 µM |  | O[C@@H]1C(c2c(Cl)nc3cc(Cl)c(Cl)cn23)OC[C@@H]1O (some centres not stated) | > 100 µM | IC50 (Human betaherpesvirus 5 [3]): > 100 µM
3 | > 100 µM | > 100 µM | > 100 µM |  | O[C@@H]1[C@H](O)CO[C@@H]1c1c(Cl)nc2ccc(Cl)cn12 | > 100 µM | 
4 |  |  |  | 2.9 µM | O[C@@H]1[C@H](O)CO[C@@H]1c1c(Cl)nc2cc(Cl)c(Cl)cn12 (stereo in doubt; 20) |  | IC50 (Human alphaherpesvirus 1 [7]; Human alphaherpesvirus 1): 14 µM; IC50 [8]: 100 µM; IC50 (KB [9]): 68 µM
5 | > 100 µM | > 100 µM | > 100 µM |  | O[C@@H]1COC(c2c(Cl)nc3ccc(Cl)cn23)[C@@H]1O (single isomer, unassigned) |  | IC50 [10]: > 100 µM
6 |  |  | > 100 µM | 8 µM | O[C@@H]1[C@H](O)CO[C@@H]1c1c(Cl)nc2cc(Cl)c(Cl)cn12 (stereo in doubt; 15a) | > 100 µM | IC50 (Human alphaherpesvirus 1 [7]): 24 µM
